Among the data in ChEMBL document CHEMBL1132381, “Pyrrolidine-3-carboxylic acids as endothelin antagonists. 4. Side chain conformational restriction leads to ET(B) selectivity” (J Med Chem, 1999) are IC50 and Ratio values, retold here.

One assay concerns the target T1, Endothelin-1 receptor (Homo sapiens, UniProt P25101).
T1 sequence (P25101 whole entry): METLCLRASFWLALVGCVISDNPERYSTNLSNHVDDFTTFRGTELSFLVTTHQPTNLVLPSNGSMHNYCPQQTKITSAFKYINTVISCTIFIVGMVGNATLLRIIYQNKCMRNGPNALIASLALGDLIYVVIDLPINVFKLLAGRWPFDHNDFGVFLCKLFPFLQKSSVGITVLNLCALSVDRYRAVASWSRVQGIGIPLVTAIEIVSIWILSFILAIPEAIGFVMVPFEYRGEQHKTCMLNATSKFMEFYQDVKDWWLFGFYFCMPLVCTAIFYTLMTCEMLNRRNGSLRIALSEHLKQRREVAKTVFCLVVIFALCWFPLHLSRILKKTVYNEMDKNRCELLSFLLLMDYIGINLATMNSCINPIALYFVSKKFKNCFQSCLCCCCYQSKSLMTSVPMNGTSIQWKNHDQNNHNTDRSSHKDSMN
Kind of assay: Binding affinity towards human Endothelin A receptor (hET -A).
Consider `COc1ccc([C@H]2[C@H](C(=O)O)[C@@H](c3ccc4c(c3)OCO4)CN2CC(=O)Nc2c(Br)cccc2Br)cc1`, for which the IC50 stood at 61 nM.
Still for that read-out and setting: the same measure for `CCc1cc(CC)c(NC(=O)CN2C[C@H](c3ccc4c(c3)OCO4)[C@@H](C(=O)O)[C@@H]2c2ccc(OC)cc2)c(CC)c1`: 10 nM.
Still for that read-out and setting: with `COc1ccc([C@H]2[C@H](C(=O)O)[C@@H](c3ccc4c(c3)OCO4)CN2CC(=O)Nc2c(C)cccc2C)cc1` the figure was 33 nM.
As for `CCc1cccc(C)c1NC(=O)CN1C[C@H](c2ccc3c(c2)OCO3)[C@@H](C(=O)O)[C@@H]1c1ccc(OC)cc1`, the half-inhibitory concentration (IC50) came to 15 nM.
Same read-out and setting: the same measure for `CCc1cccc(CC)c1NC(=O)CN1C[C@H](c2ccc3c(c2)OCO3)[C@@H](C(=O)O)[C@@H]1c1ccc(CCOC)cc1`: 11000 nM.
The same measure, in the same setting: the same measure for `COc1ccc([C@H]2[C@H](C(=O)O)[C@@H](c3ccc4c(c3)OCO4)CN2CC(=O)Nc2ccc(C)cc2C)cc1`: 25 nM; for `CCc1cccc(CC)c1NC(=O)CN1C[C@H](c2ccc3c(c2)OCO3)[C@@H](C(=O)O)[C@@H]1c1ccc(OCCOC)cc1` (stereo in doubt; 34) [listing 1 of 2 here]: 4200 nM; for `CCCOc1ccc([C@H]2[C@H](C(=O)O)[C@@H](c3ccc4c(c3)OCO4)CN2CC(=O)Nc2c(CC)cccc2CC)cc1` (stereo in doubt; 32) [A-192621]: 9900 nM.
On to `CCCc1cccc(CC)c1NC(=O)CN1C[C@H](c2ccc3c(c2)OCO3)[C@@H](C(=O)O)[C@@H]1c1ccc(OC)cc1`, for which the IC50 came to 15 nM.
For the compound `CCOc1ccc([C@H]2[C@H](C(=O)O)[C@@H](c3ccc4c(c3)OCO4)CN2CC(=O)Nc2c(CC)cccc2CC)cc1` (stereo in doubt; 31) [listing 1 of 2 here], the 50% inhibitory concentration (IC50) is 910 nM.

The target in a further assay is Endothelin receptor, ET-A/ET-B (Homo sapiens) (UniProt P24530+P25101). The assay can be described thus: Ratio of binding affinity towards hETA to hETB. Type of assay: protein assay. Summed up: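 Ratio of IC50 values from two CHO membrane binding assays. Both run 3 h at 25 °C over 11 concentrations, 10^-10 to 10^-5 M, in duplicate, with at least 2 determinations each.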
Consider `CCc1cccc(CC)c1NC(=O)CN1C[C@H](c2ccc3c(c2)OCO3)[C@@H](C(=O)O)[C@@H]1c1ccc(OCCOC)cc1` (stereo in doubt; 34) [listing 2 of 2 here], for which the Ratio was 4000.
Take `CCc1cccc(CC)c1NC(=O)CN1C[C@H](c2ccc3c(c2)OCO3)[C@@H](C(=O)O)[C@@H]1c1ccc(OC)cc1` (stereo in doubt; 36): the Ratio was found to be 330.
On to `CCCOc1ccc([C@H]2[C@H](C(=O)O)[C@@H](c3ccc4c(c3)OCO4)CN2CC(=O)Nc2c(CC)cccc2CC)cc1` (stereo in doubt; 38), for which the Ratio was 1300.
Still for that read-out and setting: with `CCOc1ccc([C@H]2[C@H](C(=O)O)[C@@H](c3ccc4c(c3)OCO4)CN2CC(=O)Nc2c(CC)cccc2CC)cc1` (stereo in doubt; 37) the figure was 280; with `COc1ccc([C@H]2[C@H](C(=O)O)[C@@H](c3ccc4c(c3)OCO4)CN2CC(=O)Nc2c(Br)cccc2Br)cc1`, 6; with `CCc1cc(CC)c(NC(=O)CN2C[C@H](c3ccc4c(c3)OCO4)[C@@H](C(=O)O)[C@@H]2c2ccc(OC)cc2)c(CC)c1`, 7.
Regarding `COc1ccc([C@H]2[C@H](C(=O)O)[C@@H](c3ccc4c(c3)OCO4)CN2CC(=O)Nc2c(C)cccc2C)cc1`, the Ratio came to 2.
As for `CCc1cccc(C)c1NC(=O)CN1C[C@H](c2ccc3c(c2)OCO3)[C@@H](C(=O)O)[C@@H]1c1ccc(OC)cc1`, the Ratio was found to be 4.
In the case of `CCc1cccc(CC)c1NC(=O)CN1C[C@H](c2ccc3c(c2)OCO3)[C@@H](C(=O)O)[C@@H]1c1ccc(CCOC)cc1`, the Ratio amounted to 3000.
Still for that read-out and setting: with `COc1ccc([C@H]2[C@H](C(=O)O)[C@@H](c3ccc4c(c3)OCO4)CN2CC(=O)Nc2ccc(C)cc2C)cc1` the figure was 0.3; with `CCCOc1ccc([C@H]2[C@H](C(=O)O)[C@@H](c3ccc4c(c3)OCO4)CN2CC(=O)Nc2c(CC)cccc2CC)cc1` (stereo in doubt; 32), 820; with `CCCc1cccc(CC)c1NC(=O)CN1C[C@H](c2ccc3c(c2)OCO3)[C@@H](C(=O)O)[C@@H]1c1ccc(OC)cc1`, 0.2.
For `CCOc1ccc([C@H]2[C@H](C(=O)O)[C@@H](c3ccc4c(c3)OCO4)CN2CC(=O)Nc2c(CC)cccc2CC)cc1` (stereo in doubt; 31) [listing 2 of 2 here], the Ratio stood at 250.
Still for that read-out and setting: the same measure for `CCc1cccc(CC)c1NC(=O)CN1C[C@H](c2ccc3c(c2)OCO3)[C@@H](C(=O)O)[C@@H]1c1ccc(OC)cc1` (stereo in doubt; 19): 32.

The target of a further assay is T2, Endothelin receptor type B (Homo sapiens, UniProt P24530).
T2 sequence (P24530 whole entry): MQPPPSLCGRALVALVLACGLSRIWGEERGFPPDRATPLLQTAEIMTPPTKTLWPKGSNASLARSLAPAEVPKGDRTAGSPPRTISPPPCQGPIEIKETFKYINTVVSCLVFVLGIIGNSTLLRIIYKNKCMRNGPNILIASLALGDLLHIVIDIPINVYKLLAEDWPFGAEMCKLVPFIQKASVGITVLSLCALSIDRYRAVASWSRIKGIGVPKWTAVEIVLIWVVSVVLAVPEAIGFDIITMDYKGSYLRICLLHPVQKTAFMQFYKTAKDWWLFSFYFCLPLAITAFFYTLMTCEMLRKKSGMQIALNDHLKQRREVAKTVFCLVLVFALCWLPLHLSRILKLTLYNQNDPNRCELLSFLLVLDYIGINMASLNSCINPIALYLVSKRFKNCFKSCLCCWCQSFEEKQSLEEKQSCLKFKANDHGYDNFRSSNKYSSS
Kind of assay: Binding affinity towards human Endothelin B receptor (hET -B).
For `COc1ccc([C@H]2[C@H](C(=O)O)[C@@H](c3ccc4c(c3)OCO4)CN2CC(=O)Nc2c(Br)cccc2Br)cc1`, the half-maximal inhibitory concentration (IC50) was found to be 10 nM.
For the compound `CCc1cc(CC)c(NC(=O)CN2C[C@H](c3ccc4c(c3)OCO4)[C@@H](C(=O)O)[C@@H]2c2ccc(OC)cc2)c(CC)c1`, the IC50 was 1.5 nM.
For `COc1ccc([C@H]2[C@H](C(=O)O)[C@@H](c3ccc4c(c3)OCO4)CN2CC(=O)Nc2c(C)cccc2C)cc1`, the half-inhibitory concentration (IC50) came out at 16 nM. Against the preceding compound, the IC50 is about 11-fold higher.
Compound `CCc1cccc(C)c1NC(=O)CN1C[C@H](c2ccc3c(c2)OCO3)[C@@H](C(=O)O)[C@@H]1c1ccc(OC)cc1` displayed an IC50 of 4 nM.
On to `CCc1cccc(CC)c1NC(=O)CN1C[C@H](c2ccc3c(c2)OCO3)[C@@H](C(=O)O)[C@@H]1c1ccc(CCOC)cc1`, for which the half-maximal inhibitory concentration (IC50) was 3.8 nM.
The same measure, in the same setting: the same measure for `COc1ccc([C@H]2[C@H](C(=O)O)[C@@H](c3ccc4c(c3)OCO4)CN2CC(=O)Nc2ccc(C)cc2C)cc1`: 74 nM; for `CCc1cccc(CC)c1NC(=O)CN1C[C@H](c2ccc3c(c2)OCO3)[C@@H](C(=O)O)[C@@H]1c1ccc(OCCOC)cc1` (stereo in doubt; 34) [listing 1 of 2 here]: 1.1 nM; for `CCCOc1ccc([C@H]2[C@H](C(=O)O)[C@@H](c3ccc4c(c3)OCO4)CN2CC(=O)Nc2c(CC)cccc2CC)cc1` (stereo in doubt; 32) [A-192621]: 12 nM.
Same read-out and setting: with `CCCc1cccc(CC)c1NC(=O)CN1C[C@H](c2ccc3c(c2)OCO3)[C@@H](C(=O)O)[C@@H]1c1ccc(OC)cc1` the figure was 82 nM; with `CCOc1ccc([C@H]2[C@H](C(=O)O)[C@@H](c3ccc4c(c3)OCO4)CN2CC(=O)Nc2c(CC)cccc2CC)cc1` (stereo in doubt; 31) [listing 1 of 2 here], 3.6 nM.
